Assay results reported in ChEMBL document CHEMBL1129310, “(Aminoalkyl)indole isothiocyanates as potential electrophilic affinity ligands for the brain cannabinoid receptor” (J Med Chem, 1996).

molecular target: T1, Cannabinoid receptor 1 (Rattus norvegicus, UniProt P20272); test: Binding affinity against brain cannabinoid receptor 1 using [3H]CP-55940 as radioligand at 0.25 nM concentration
Method in brief: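 Rat brain P2 membranes (30 µg protein) were suspended in 20 mM potassium diethylmalonate pH 7.5 with 2.25 mM MgCl2 and 0.025% β-cyclodextrin, then incubated with [3H]CP-55940 for 1 h at 30 °C. Compounds came from DMSO stocks diluted through β-cyclodextrin. The reaction was stopped with BSA and glass-fibre filtration. Nonspecific binding was defined with 0.1 µM desacetyllevonantradol. Displacement curves were fitted by nonlinear regression, triplicate points.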

T1 sequence (P20272 whole entry): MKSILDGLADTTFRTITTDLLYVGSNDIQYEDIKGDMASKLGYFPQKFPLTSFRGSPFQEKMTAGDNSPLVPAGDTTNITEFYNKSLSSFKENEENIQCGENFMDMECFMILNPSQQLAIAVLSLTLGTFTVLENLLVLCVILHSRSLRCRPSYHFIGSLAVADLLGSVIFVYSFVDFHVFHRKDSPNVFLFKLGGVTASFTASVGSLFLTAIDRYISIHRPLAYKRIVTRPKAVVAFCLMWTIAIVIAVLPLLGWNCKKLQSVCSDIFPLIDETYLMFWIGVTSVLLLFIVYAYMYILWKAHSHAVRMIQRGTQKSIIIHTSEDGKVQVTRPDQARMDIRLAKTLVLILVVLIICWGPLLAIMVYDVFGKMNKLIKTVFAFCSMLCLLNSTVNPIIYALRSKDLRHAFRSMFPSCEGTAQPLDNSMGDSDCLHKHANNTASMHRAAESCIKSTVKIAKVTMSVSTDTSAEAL

Q: For `O=C(c1cccc2cc(N=C=S)ccc12)c1cn(CCN2CCOCC2)c2ccccc12`, which IC50 is on record?
A: 530 nM

Q: With `O=C(c1cccc2ccccc12)c1cn(CCN2CCOCC2)c2ccccc12` as the compound, how does the IC50 read?
A: 46 nM

Q: Which IC50 does the source give for `O=C(c1ccc(N=C=S)c2ccccc12)c1cn(CCN2CCOCC2)c2ccccc12` here?
A: 440 nM

Q: Which IC50 does the source give for `O=C(c1cccc2ccccc12)c1cn(CCN2CCOCC2)c2cc(N=C=S)ccc12` here?
A: 160 nM

Q: Which IC50 does the source give for `O=C(c1cc(N=C=S)cc2ccccc12)c1cn(CCN2CCOCC2)c2ccccc12` here?
A: 920 nM

molecular target: T1, Cannabinoid receptor 1; test: Binding affinity against brain Cannabinoid receptor 1 using [3H]CP-55940 as radioligand at 1.1 nM concentration

Q: With `Cc1c(C(=O)c2ccc(N=C=S)c3ccccc23)c2ccccc2n1CCN1CCOCC1` as the compound, how does the IC50 read?
A: 690 nM
